# Experimental data reported in ChEMBL document CHEMBL4732272, “Remodelin Is a Cryptic Assay Interference Chemotype That Does Not Inhibit NAT10-Dependent Cytidine Acetylation” (ACS Med Chem Lett, 2021).
# Activity calls are given as the source filed them. The rule behind the calls is not given here.
# How the values were obtained:
# [1] = biological target: T1, RNA cytidine acetyltransferase (Homo sapiens) (UniProt Q9H0A0); test: Stabilization of full length recombinant NAT10 (unknown origin) by DSLS based analysis
# T1 sequence (whole entry): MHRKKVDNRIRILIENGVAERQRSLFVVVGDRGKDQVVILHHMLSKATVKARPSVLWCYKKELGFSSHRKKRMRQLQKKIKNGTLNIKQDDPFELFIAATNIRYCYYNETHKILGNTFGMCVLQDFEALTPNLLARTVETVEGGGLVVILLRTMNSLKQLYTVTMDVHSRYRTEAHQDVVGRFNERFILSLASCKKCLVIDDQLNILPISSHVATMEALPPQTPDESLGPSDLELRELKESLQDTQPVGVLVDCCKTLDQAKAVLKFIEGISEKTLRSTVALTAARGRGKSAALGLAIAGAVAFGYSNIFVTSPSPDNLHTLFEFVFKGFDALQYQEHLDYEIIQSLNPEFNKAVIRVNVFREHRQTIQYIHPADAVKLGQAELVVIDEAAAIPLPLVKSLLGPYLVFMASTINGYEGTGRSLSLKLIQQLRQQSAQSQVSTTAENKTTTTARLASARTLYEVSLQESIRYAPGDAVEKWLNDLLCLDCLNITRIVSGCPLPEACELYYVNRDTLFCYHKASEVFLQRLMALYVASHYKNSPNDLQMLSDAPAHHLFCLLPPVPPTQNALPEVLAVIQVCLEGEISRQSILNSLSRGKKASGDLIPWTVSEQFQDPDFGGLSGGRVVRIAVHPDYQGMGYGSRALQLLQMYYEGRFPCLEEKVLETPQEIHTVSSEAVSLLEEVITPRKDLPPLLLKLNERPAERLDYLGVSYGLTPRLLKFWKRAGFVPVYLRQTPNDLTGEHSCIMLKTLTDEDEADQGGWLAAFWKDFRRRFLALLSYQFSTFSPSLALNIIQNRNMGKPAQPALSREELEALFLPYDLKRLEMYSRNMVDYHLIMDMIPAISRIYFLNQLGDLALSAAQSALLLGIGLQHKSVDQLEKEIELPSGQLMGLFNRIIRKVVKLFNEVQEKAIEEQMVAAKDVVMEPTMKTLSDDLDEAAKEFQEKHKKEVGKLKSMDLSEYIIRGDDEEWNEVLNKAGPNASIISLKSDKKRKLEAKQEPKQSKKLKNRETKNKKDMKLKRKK
# Procedure, shortened: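 Full-length recombinant NAT10 thermal stability measured by differential static light scattering with ATP, acetyl-CoA or remodelin added.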
# [2] = biological target: T1, RNA cytidine acetyltransferase (Homo sapiens); test: Binding affinity to recombinant NAT10 acetyltransferase domain (494 to 753 residues) (unknown origin) by isothermal titration calorimetry
# Procedure, shortened: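 Recombinant NAT10 acetyltransferase domain (residues 494–753) titrated with acetyl-CoA or remodelin by isothermal titration calorimetry.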
# [3] = system: K562; test: Covalent protein binding in human K562 cells by rhodamine azide based fluorescence analysis; type: functional, cell-based; details: dose 10-100 µM
# Procedure, shortened: (§1)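 K562 cancer cell lysates incubated with clickable probes across a dose range (down to 10 μM), then click-labelled with rhodamine azide to visualise proteome labelling; competition run with remodelin added.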
# [4] = Thiol-reactivity using La antigen containing reactive cysteine C232 and C245 in presence of DTT by ALARM NMR analysis; type: ADME
# [5] = biological target: T1, RNA cytidine acetyltransferase (Homo sapiens); test: Inhibition of NAT10-catalyzed RNA cytidine acetylation in human HeLa cells assessed as decrease in ac4C level at 10 to 50 uM after 48 hrs by LC-MS assay; type: cell-based; details: dose 10-50 µM
# Procedure, shortened: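 Wild-type cells treated with remodelin for 48 h; RNA ac4C levels quantified by LC-MS, with CRISPR-Cas9 NAT10 disruption as comparator.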
# [6] = biological target: T1, RNA cytidine acetyltransferase (Homo sapiens); test: Inhibition of NAT10-catalyzed RNA cytidine acetylation in human HeLa cells assessed as decrease in ac4C level at 50 uM after 48 hrs by Northern blot assay; type: cell-based
# Procedure, shortened: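 Following 48 h remodelin treatment, RNA probed by dot blot or Northern blot with an anti-ac4C antibody.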
# [7] = biological target: T1, RNA cytidine acetyltransferase (Homo sapiens); test: Inhibition of NAT10-catalyzed RNA cytidine acetylation in human HeLa cells assessed as decrease in ac4C at helix 34 of 18S rRNA at 50 uM after 4 days by UV-HPLC analysis; type: cell-based; details: time 4.0 day
# Procedure, shortened: (§2)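 Helix 34 and helix 45 ac4C of 18S rRNA analysed […] by UV-HPLC after cells were treated with remodelin at 50 μM for 4 d; NAT10 KD cells served as comparator.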
# [8] = biological target: T1, RNA cytidine acetyltransferase (Homo sapiens); test: Inhibition of NAT10-catalyzed RNA cytidine acetylation in human HeLa cells assessed as decrease in ac4C at helix 45 of 18S rRNA at 50 uM after 4 days by UV-HPLC analysis; type: cell-based; details: time 4.0 day; procedure, shortened: as §2
# [9] = Stability of the light-protected compound in aqueous buffer measured for 7 days; type: physicochemical; details: 168 h, time 7 day
# Procedure, shortened: (§3)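 Remodelin solutions followed over time: in aqueous buffer kept from light for 7 days; in DMSO monitored for darkening colour and new aromatic NMR resonances.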
# [10] = Stability of the compound in DMSO-d6 solution assessed as discoloration to dark brown colour in presence of light; type: physicochemical; procedure, shortened: as §3
# [11] = Stability of the compound in DMSO-d6 solution assessed as drug degradation measured after 24 hrs by NMR analysis; type: physicochemical
# [12] = Thiol reactivity with CoA at 1 to 50 uM measured after 30 mins by DACM thiol consumption assay; type: ADME; details: 0.5 h, dose 1-50 µM
# [13] = Redox activity of the compound assessed as H2O2 producion at 250 uM by horseradish peroxidase-phenol red counter screen based assay; type: physicochemical
# [14] = Redox activity of the compound assessed as H2O2 production at 250 uM in presence of DTT by horseradish peroxidase-phenol red counter screen based assay; type: physicochemical
# [15] = Aggregation property of the compound assessed as detergent sensitive inhibition of beta-lactamase AmpC at 33 to 100 uM; type: physicochemical; details: dose 33-100 µM
# [16] = Aggregation property of peptides assessed as colloidal aggregate formation at 25 uM by dynamic light scattering analysis; type: physicochemical
# [17] = biological target: T1, RNA cytidine acetyltransferase (Homo sapiens); test: Inhibition of NAT10-catalyzed RNA cytidine acetylation in human HeLa cells assessed as decrease in ac4C level at 10 to 50 uM after 24 to 48 hrs by dot blot assay; type: cell-based; details: dose 10-50 µM, time 24-48 hrs
# [18] = biological target: T1, RNA cytidine acetyltransferase (Homo sapiens); test: Inhibition of NAT10-catalyzed RNA cytidine acetylation in human HeLa cells assessed as decrease in ac4C at helix 45 of 18S rRNA at 50 uM after 48 hrs by nucleotide resolution sequencing analysis; type: cell-based
# Procedure, shortened: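 Helix 45 of 18S rRNA (C1842) read by nucleotide-resolution ac4C sequencing after 50 μM remodelin for 48 h; C→T change at the site scored as ac4C present, no mutation as loss; NAT10 KD as comparator.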
# [19] = biological target: Tubulin (Homo sapiens) (UniProt P68371+Q9H4B7+P0DPH7+P68366+Q13509+Q71U36+P04350+Q3ZCM7+P07437+P68363+Q9BQE3+Q6PEY2+Q13885+Q9BVA1+Q9BUF5); test: Induction of tubulin acetylation in human HEK293T cells at 10 to 50 uM measured after 48 hrs by western blot analysis; type: cell-based; details: dose 10-50 µM
# [20] = system: K562; test: Covalent protein binding in human K562 cells at 10 to 100 uM in presence of remodelin by rhodamine azide based fluorescence analysis; type: functional, cell-based; details: dose 10-100 µM; procedure, shortened: as §1
smiles,measurement,setting,value
CC(=O)SCCNC(=O)CCNC(=O)[C@H](O)C(C)(C)COP(=O)(O)OP(=O)(O)OC[C@H]1O[C@@H](n2cnc3c(N)ncnc32)[C@H](O)[C@@H]1OP(=O)(O)O,Activity,[1],Active
same,Activity,[2],Active
C#CCN(N=C1CCCC1)c1nc(-c2ccc(Cl)cc2)cs1,Activity,[3],Dose-dependent effect
N#Cc1ccc(-c2csc(NN=C3CCCC3)n2)cc1,Activity,[4],Active
same,Activity,[1],inactive
same,Activity,[2],inactive
same,inhibition,[5],inactive
same,inhibition,[6],inactive
same,inhibition,[7],inactive
same,inhibition,[8],inactive
same,Stabilty,[9],Stable
same,Stabilty,[10],Unstable
same,Stabilty,[11],Unstable
same,Activity,[12],Not Active
same,Activity,[13],Not Active
same,Activity,[14],Not Active
same,Activity,[15],Not Active
same,Activity,[16],Active
same,inhibition,[17],inactive
same,inhibition,[18],inactive
same,Activity,[19],inactive
C#CCNC(=O)c1ccc(-c2csc(NN=C3CCCC3)n2)cc1,Stabilty,[10],Unstable
same,Activity,[3],Dose-dependent effect
same,Activity,[20],inactive
Nc1ncnc2c1ncn2[C@@H]1O[C@H](COP(=O)(O)OP(=O)(O)OP(=O)(O)O)[C@@H](O)[C@H]1O,Activity,[1],Active
